In brackets after ≈: the same amount, converted by molar mass. Activity calls are given as the source filed them. The rule behind the calls is not given here.
Tests used:
[1] = system: Staphylococcus aureus; experiment: Induction of degradation of Staphylococcus aureus A170 biofilm at 50 ug/ml assessed as concentration required for complete degradation after 24 hrs by crystal violet staining method relative to control; type: functional; settings: in the assay text read “after 8 hrs” for “after 24 hrs”
[2] = system: Staphylococcus aureus; experiment: Induction of degradation of Staphylococcus aureus A170 biofilm at 30 ug/ml after 24 hrs by crystal violet staining method relative to control; type: functional; settings: in the assay text read “after 8 hrs” for “after 24 hrs”
[3] = system: Staphylococcus aureus; experiment: Antibiofilm activity against Staphylococcus aureus A170 at 25 ug/ml after 24 hrs by crystal violet staining method relative to control; type: functional, organism-based
[4] = system: Candida albicans; experiment: Induction of degradation of Candida albicans SC5314 biofilm at 20 ug/ml after 24 hrs by XTT assay relative to vehicle-treated control; type: functional, organism-based; settings: in the assay text read “after 8 hrs” for “after 24 hrs”
[5] = system: Candida albicans; experiment: Antibiofilm activity against Candida albicans SC5314 at 8 to 60 ug/ml after 24 hrs by crystal violet staining method relative to control; type: functional, organism-based
[6] = system: Candida albicans; experiment: Antimicrobial activity against Candida albicans SC5314 assessed as inhibition of germination at 10 ug/ml after 24 hrs by inverted microscopy; type: functional, organism-based
Procedure, shortened: (§1)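 Stationary yeast cells at 6 × 10^6 cells/mL in pre-warmed hypha-inducing RPMI 1640 (2.5% fetal calf serum, 20 mM HEPES, 2 mM L-glutamine, 16 mM NaHCO3, pH 7.0). Compound at 1–50 […]. After 24 h at 37 °C, wells examined by inverted microscope for morphology and hyphae formation.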

[7] = system: Candida albicans; experiment: Antimicrobial activity against Candida albicans SC5314 assessed as inhibition of hyphae formation after 24 hrs by inverted microscopy; type: functional, organism-based; procedure, shortened: as §1
[8] = system: Candida albicans; experiment: Antimicrobial activity against Candida albicans SC5314 after 24 hrs by microbroth dilution method; type: functional; settings: SC5314, 24 h, read-out: MIC100
Procedure, shortened: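 CLSI broth microdilution in RPMI 1640 (L-glutamine, no glucose or NaHCO3) buffered to pH 7.0 with 0.165 M MOPS. Two-fold serial dilutions inoculated with 2.5 × 10^3 yeast/mL and incubated at 35 °C for 24 h, using three plates. MIC read visually as the lowest concentration giving optically clear wells versus the drug-free control.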

[9] = system: Pseudomonas aeruginosa; experiment: Antimicrobial activity against Pseudomonas aeruginosa ATCC 27853 after 24 hrs by microbroth dilution method; type: functional; settings: ATCC 27853, 24 h, read-out: MIC100
Procedure, shortened: (§2)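 Two-fold serial dilutions, six replicates each, inoculated with about 5 × 10^5 CFU/mL in cation-adjusted Mueller-Hinton broth 2. Incubated at 37 °C, 160 rpm, 24 h. OD600 taken at 0 and 24 h; T0 subtracted; % inhibition calculated relative to the bacteria-plus-broth control. MIC is the lowest concentration giving 100% inhibition.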

[10] = system: Salmonella typhimurium; experiment: Antimicrobial activity against Salmonella typhimurium after 24 hrs by microbroth dilution method; type: functional, Salmonella enterica subsp. enterica serovar Typhimurium; settings: Salmonella enterica, read-out: MIC100; procedure, shortened: as §2
[11] = system: Listeria monocytogenes; experiment: Antimicrobial activity against Listeria monocytogenes after 24 hrs by microbroth dilution method; type: functional; settings: read-out: MIC100; procedure, shortened: as §2
[12] = system: Staphylococcus aureus; experiment: Antimicrobial activity against Staphylococcus aureus A170 after 24 hrs by microbroth dilution method; type: functional; settings: A170, 24 h, read-out: MIC100; procedure, shortened: as §2
[13] = system: Staphylococcus aureus; experiment: Antibiofilm activity against Staphylococcus aureus A170 at 30 ug/ml after 24 hrs by crystal violet staining method relative to control; type: functional, organism-based

SMILES	Activity [1] [µg/mL]	Activity [2] [%]	Activity [3]	Activity [4]	Activity [5]	inhibition [6]	inhibition [7]	MIC [8] [µg/mL]	MIC [9] [µg/mL]	MIC [10] [µg/mL]	MIC [11] [µg/mL]	MIC [12] [µg/mL]	Activity [13]
CCCc1cc(/N=N/c2ccc(O)cc2)ccc1O	50	>60	Active	Active	Active	Active	Dose-dependent effect	20 (≈ 78 µM)	> 60	> 60	25 (≈ 97.5 µM)	20 (≈ 78 µM)	–
C=CCc1cc(/N=N/c2ccc(O)cc2)cc(C)c1O	50	>60	Active	Active	Active	–	–	15 (≈ 55.9 µM)	> 60	> 60	> 60	25 (≈ 93.2 µM)	–
Oc1ccc(/C=C/c2cc(O)cc(O)c2)cc1 [RESVERATROL]	–	–	–	–	–	–	–	> 128	> 400	> 400	–	100 (≈ 438 µM)	–
C=CCc1cc(/N=N/c2ccc(O)cc2)ccc1O	50	>60	Active	Active	Active	–	–	20 (≈ 78.7 µM)	> 60	> 60	25 (≈ 98.3 µM)	20 (≈ 78.7 µM)	–
CCc1cc(/N=N/c2ccc(O)cc2)ccc1O	50	>60	Active	Active	Active	–	–	30 (≈ 124 µM)	> 60	> 60	50 (≈ 206 µM)	30 (≈ 124 µM)	–
Cc1cc(/N=N/c2ccc(O)cc2)cc(C)c1O	50	40	–	Active	Active	–	–	17 (≈ 70.2 µM)	> 60	> 60	25 (≈ 103 µM)	20 (≈ 82.5 µM)	Active
